Assay outcomes: PubChem, several laboratories
Shown is part of a subset that was picked to be rich in hits.
V-ATPase pHluor: regulators of yeast V-ATPase proton pumping, primary screen, pHLuorin cytosolic pH fluorescence; S. cerevisiae; response, % at 10 µM; 350,000 compounds, 0.37% hits; AID 504577, 2011; in the data active = response mostly above about 7.3%, no sharp cut-off; inactive = mostly below about 5.4%; also: actives read high
p-CIP stab down: p/CIP-EGFP fusion destabilizers, primary screen, fluorescence, F442A cells. Q05BA5. 16 h. decrease of EGFP signal, % at 10 µM. 290,000 compounds, 0.01% hits. AID 1984, 2009;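 active = EGFP signal decrease of at least 30% at 10 µM or well 3 SD below plate mean, unless failing retest; inactive = the rest, including hits failing retest or dose response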
ABCB6 inh 2: ABCB6 transporter inhibitors, primary screen, K562-ABCB6 cells, flow cytometry, MLPCN library. fluorescence ratio to DMSO, % at 10 µM. ATP-binding cassette sub-family B member 6 (Homo sapiens), Q9NP58. K562-ABCB6 porphyrin accumulation, 1 h; active compounds read low. 360,000 compounds, 0.19% hits;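 active = fluorescence ratio to DMSO below 75%, the collection mean minus 3 SD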;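 also: signal is porphyrin accumulated inside mitochondria; lower ratio means ABCB6 inhibition with less porphyrin fluorescence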
Dynein cargo inh: inhibitors of GR-EGFP nuclear translocation, primary screen, dynein cargo transport inhibitor project, imaging, high-content, 3617.4 mouse cells | test concentration mostly 20 µM; stimulated with dexamethasone, 1 µM; active compounds read low | z-score, hits read low | 220,000 compounds, 0.47% hits;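 active = plate z-score of nuclear minus cytoplasmic receptor signal below a set negative limit, without overly bright fluorescence or cell loss, cut at about -3.5 in these data, passing the limit was not always enough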;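 also: z-score of nuclear minus cytoplasmic ring GR-EGFP intensity difference per well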
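Buffer or medium: tetracycline-free induction medium containing charcoal-stripped FBS / Reagent: dexamethasone agonist, 1.0 µM final, for 30 min / Technique: automated 10x imaging of fixed Hoechst-stained cells / Times: induction 48 h, compound 1 h, agonist 30 min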
KCC2 mod: KCC2 cotransporter modulators, thallium flux, primary screen, cell-based, HEK293 KCC2, FluoZin-2 fluorescence, MLSMR | AID 1456, 2008 | Solute carrier family 12 member 5 (Homo sapiens), Q9H2X9 | B-score of Tl+ flux slope (higher = more flux/activation; lower = inhibition) at 10 µM | 190,000 compounds, 2.2% hits | KCC2 cells, thallium flux FluoZin-2 fluorescence;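 active = thallium flux slope and its plate-corrected score both differing from the plate sample mean at a set confidence after two filtering rounds, in either direction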;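 also: slope of fluorescence scaled to starting intensity during 10 to 20 s after thallium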
Target sequence (Q9H2X9 whole entry, looked up): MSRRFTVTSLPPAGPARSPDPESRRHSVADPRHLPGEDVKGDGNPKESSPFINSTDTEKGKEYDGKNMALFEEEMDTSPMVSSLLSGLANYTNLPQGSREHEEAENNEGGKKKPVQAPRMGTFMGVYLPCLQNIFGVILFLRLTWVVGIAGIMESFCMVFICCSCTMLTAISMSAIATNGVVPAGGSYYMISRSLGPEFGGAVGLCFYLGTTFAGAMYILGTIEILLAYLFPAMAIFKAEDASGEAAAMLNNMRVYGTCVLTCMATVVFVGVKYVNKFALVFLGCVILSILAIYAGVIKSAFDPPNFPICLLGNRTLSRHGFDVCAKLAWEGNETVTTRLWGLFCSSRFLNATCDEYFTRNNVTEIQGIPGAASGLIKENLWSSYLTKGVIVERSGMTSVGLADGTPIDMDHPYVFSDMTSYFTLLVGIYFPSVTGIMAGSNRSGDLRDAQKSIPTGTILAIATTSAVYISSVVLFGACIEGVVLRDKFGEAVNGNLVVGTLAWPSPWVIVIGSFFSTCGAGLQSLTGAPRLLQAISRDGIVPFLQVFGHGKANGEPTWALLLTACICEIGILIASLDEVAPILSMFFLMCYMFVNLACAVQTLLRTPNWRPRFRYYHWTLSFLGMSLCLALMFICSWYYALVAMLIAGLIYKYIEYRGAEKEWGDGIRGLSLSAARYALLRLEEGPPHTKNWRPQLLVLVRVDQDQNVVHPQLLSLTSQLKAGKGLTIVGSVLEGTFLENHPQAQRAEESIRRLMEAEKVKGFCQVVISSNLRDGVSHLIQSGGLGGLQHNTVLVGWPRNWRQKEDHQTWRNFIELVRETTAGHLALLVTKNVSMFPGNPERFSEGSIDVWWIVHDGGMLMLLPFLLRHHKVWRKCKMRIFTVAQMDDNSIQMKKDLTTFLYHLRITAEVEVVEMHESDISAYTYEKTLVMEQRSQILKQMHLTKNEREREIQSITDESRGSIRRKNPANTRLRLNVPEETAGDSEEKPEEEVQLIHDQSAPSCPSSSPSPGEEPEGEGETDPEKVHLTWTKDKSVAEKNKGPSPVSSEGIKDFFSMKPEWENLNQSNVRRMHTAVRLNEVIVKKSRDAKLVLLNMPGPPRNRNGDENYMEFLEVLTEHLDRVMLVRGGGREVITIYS
ABCB6 blocker 1: ABCB6 transporter inhibitors, confirmation, K562-ABCB6 cells, flow cytometry, cherry pick 1 | shares compounds with ABCB6 inh 2 | K562-ABCB6 porphyrin accumulation, 1 h; active compounds read low | ratio response (% of DMSO), % at 10 µM | 700 tested, under 10 active | AID 602430, 2012;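 active = repeat-averaged ratio response below 75% of DMSO, the collection mean minus 3 SD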;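 also: median porphyrin fluorescence at 575 nm with 488 nm excitation from mitochondria; lower ratio means less porphyrin signal so ABCB6 inhibition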
Hits are given with their value; . = inactive; / = no result shown.

SMILES	V-ATPase pHluor	p-CIP stab down	ABCB6 inh 2	Dynein cargo inh	KCC2 mod	ABCB6 blocker 1
CC(=O)Nc1sc(C)c(C)c1C(=O)OCC(=O)NCc1ccc(F)cc1	.	/	.	/	/	/
CC1(C(=O)NS(=O)(=O)c2ccc(Cl)s2)CCN1C(=O)C1(c2ccc(Cl)cc2)CCC1 (stereo not given)	/	/	.	/	/	.
Cc1cc(C)nc(NS(=O)(=O)c2cccs2)c1	.	.	69	.	.	.
O=C(Nc1ccccc1Br)C(=O)N1CCCC1	.	.	.	.	.	/
O=C(Nc1cc(S(=O)(=O)N2CCOCC2)ccc1Cl)c1cc2ccccc2o1	.	/	.	/	/	/
CCCOc1ccc(-c2nc(=S)[nH][nH]2)cc1	.	.	69	.	.	.
COc1ccc(-c2csc(NC(=O)COC(=O)c3ccco3)n2)cc1	.	.	.	.	.	/
CC(C)(C)c1ccc(Cn2nnc3c(=O)[nH]c(C4CCN(C(=O)Cc5cccs5)CC4)nc32)cc1	.	.	68	.	.	.
O=S(=O)(c1ccc2nc(-c3ccccc3)[nH]c2c1)N1CCN(c2cccc(Cl)c2)CC1	.	.	58.0	.	.	.
O=c1c2ccccc2c(-c2ccccc2)nn1-c1cc(Cl)ccc1[N+](=O)[O-]	.	.	73.0	.	.	.
COc1ccc(C(=O)Nn2c(C)nc3ccccc3c2=O)cc1	.	.	74	/	/	.
CC1(C)OC2COC(c3[nH]nc4c(=O)[nH]c(=O)[nH]c34)C2O1 (stereo not given)	.	/	.	/	/	/
CC1(C(=O)NS(=O)(=O)c2cccs2)CCN1C(=O)C1(c2ccccc2)CCCC1 (stereo not given)	/	/	72	/	/	.
Cc1cccc(C)c1NC(=O)CN1CCN(c2ccc(C(F)(F)F)cn2)CC1	/	/	.	/	/	/
Cc1ccc(OC(C)C(=O)Nc2ccc3c(c2)n(C)c(=O)n3C)c(C)c1 (stereo not given)	.	.	.	/	/	/
CCN(c1ccc(OC)cc1)S(=O)(=O)N1CCCC(C(=O)NC(C)c2ccccc2)C1 (stereo not given)	/	/	.	/	/	/
COc1ccc(-c2csc(C(O)c3ccccc3)n2)cn1 (stereo not given)	/	/	.	/	/	/
CCOc1ccc(C(C(=O)NCC2CCCO2)N(Cc2cccnc2)C(=O)c2snc(C(N)=O)c2N)cc1 (stereo not given)	.	.	74	/	/	.
COc1ccc([C@@H]2Sc3cc(OC)ccc3N(CCN(C(C)C)C(C)C)C(=O)[C@H]2OC(C)=O)cc1	.	.	51	.	.	.
COc1ccccc1N(CC(=O)Nc1cc(C)on1)S(=O)(=O)c1cccc(C(F)(F)F)c1	.	/	.	/	/	/
CC(=O)Nc1ccc(NC(=O)CSc2n[nH]c(-c3cccs3)n2)cc1	.	/	.	/	/	/
CCCCNc1oc(-c2ccc(OC)cc2)nc1S(=O)(=O)c1ccccc1	.	.	69.0	.	.	.
Cc1ccc(S(=O)(=O)c2c(N)n(CCCN(C)C)c3nc4ccccc4nc23)cc1	.	.	.	.	.	/
N#CC(c1ccc(Cl)cc1)c1cccc(Cl)n1 (stereo not given)	.	.	.	.	.	/
Cc1nnc(SCC(=O)Nc2nccs2)n(N)c1=O	.	.	.	.	.	/
Cc1ccc(CC(=O)Nc2nnc(-c3ccc(F)cc3)o2)c(C)c1	.	.	74.0	/	/	.
O=C(CCC(=O)OCC(F)(F)C(F)F)Nc1ccc(F)cc1F	.	.	.	.	.	/
Cc1ccc(C(=O)N2CC(C)CC(C)C2)cc1NC1=NC2CS(=O)(=O)CC2S1 (stereo not given)	.	.	.	/	/	/
Cc1cccc(-n2ncc3c2CCCC3NC(=O)c2ccncc2)c1C (stereo not given)	/	/	.	/	/	/
O=C(Nc1ccc2c(c1)OCCO2)c1ccccc1F	.	.	.	.	/	/
